Test results as given in PubChem BioAssay AID2170 (The Scripps Research Institute Molecular Screening Center, 2009).
The campaign covered roughly 2,400 compounds. About 660 (28%) were called active. Only a sample is shown. A number with no mark means an inactive call.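 The calls were made as follows: active = mean inhibition over replicate wells above the hit cutoff set for the earlier primary screen (cut at about 29% in these data); inactive = the rest.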

Each compound was assayed on M18 aspartyl aminopeptidase (Plasmodium falciparum 3D7) (assay: PfM18AAP inhibitors, malaria aminopeptidase, confirmation, biochemical, QFRET, recombinant enzyme, triplicate (AID 2170;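 also: 0% = median of test compound wells and 100% = 2 mM ZnCl2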)). Conditions: H-Glu-NHMec fluorogenic cleavage, at 7.35 µM, hits give high values.
Outline: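 Test system: recombinant P. falciparum M18 aspartyl aminopeptidase; incubation: Enzyme–compound pre-incubation 30 min, substrate reaction 90 min, both 25 °C; detection: fluorescence, excitation 340 nm, emission 450 nm, read at 0 and 90 min; evaluation: percent inhibition from 0–90 min fluorescence gain, scaled between controls; benchmarks: ZnCl2 inhibitor control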
In the case of O=C(Nc1ccccc1Cl)Nn1cnnc1, the inhibition is reported as 65.9% (active).
COc1cc(/C=N\Nc2ccc([N+](=O)[O-])cn2)ccc1OCC(=O)O gave an inhibition of -18%.
Compound Cc1onc(-c2ccccc2)c1C(=O)NNC(=S)NC(=O)c1ccc(F)cc1 has an inhibition of -38.8%.
For COc1cc(/C=N/NC(=S)Nc2cccnc2)cc(OC)c1O, the inhibition was 35.5% (active).
In the case of NC(=S)N/N=C/c1coc2cc(Cl)ccc2c1=O, the inhibition is reported as -23.6%.
Work on CC(=O)N(c1ccc2oc(=O)sc2c1)S(=O)(=O)c1ccc(C)cc1 yielded an inhibition of -21.7%.
Compound Cc1ccc(Cl)cc1-c1ccc(/C=N/n2cnnc2)o1 has an inhibition of -18.6%.
COc1cc(/C=C2/C(=O)NN(c3cccc(Cl)c3)C2=O)cc(Br)c1O gave an inhibition of 12.9%.
CCOCCCNC(=O)c1ccc(CS(=O)(=O)c2cccc(C(F)(F)F)c2)o1 was tested, and the inhibition was -29.5%.
With O=C(Nn1cnnc1)c1cc(Cl)ccc1Cl the inhibition was 55.1% (active).
COc1cc(NC(=S)N2CCCC(C)C2)c(OC)cc1Cl (stereo unspecified) showed an inhibition of -0.38%.
With CCN(CC)c1ccc(NC(=O)CCc2nnc3ccc(N4CCCCC4)nn23)c(C)c1 the inhibition was -12.9%.
For CC(C)(C)C(=O)OCc1nc(-c2ccc(O)c(O)c2)cs1, the inhibition was 53.5% (active).
For O=C(CO/N=C/c1ccccc1O)NNC(=O)c1ccccc1Cl, the inhibition was 42.3% (active).
In the case of Oc1ccc(/C=N/NC2=NCCCCC2)c(O)c1, the inhibition is reported as 41.8% (active).
In the case of COc1ccc(OCc2n[nH]c(=S)n2N)cc1, the inhibition is reported as 20.3%.
Cc1nnc(SCC(=O)Nn2cnnc2)s1 was tested, and the inhibition was 29.1% (active).
c1ccc2c(c1)OCC(c1nn3cnnc3s1)O2 (stereo unspecified) showed an inhibition of -28.2%.
Cc1cc2nc3c(=O)n(Cc4ccccc4)c(=O)[nH]c3nc2cc1N gave an inhibition of 7.01%.
With NC(=O)c1c(NC(=O)CSc2nnc(-c3ccco3)n2N)sc2c1CCCC2 the inhibition was -70.9%.
Work on CC(C)c1ccc(NC(=S)NNc2ccc(Cl)c(C(=O)O)c2)cc1 yielded an inhibition of -43.7%.
Work on O=S(=O)(c1ccc(NC(=S)NN=C(C2CC2)C2CC2)cc1)N1CCOCC1 yielded an inhibition of 14.8%.
CCN1/C(=C/C(=S)Nc2ccccc2)Sc2ccccc21 showed an inhibition of 0.1%.
With Cn1c(SCC(=O)N/N=C/c2ccc(O)c(O)c2)nc2ccccc21 the inhibition was 50.9% (active).
CC(C)(C)NC(=O)C(c1ccncc1)N(C(=O)CNC(=O)c1ccco1)c1ccc2c(c1)OCO2 (stereo unspecified) showed an inhibition of -44.5%.
With O=C(CC(n1cncn1)C(Cl)(Cl)Cl)c1ccc([N+](=O)[O-])cc1 (stereo unspecified) the inhibition was -9.53%.
In the case of CCOC(=O)NNc1cc(C(F)(F)F)ccn1, the inhibition is reported as 28.2% (active).
In the case of Cc1ccc(-c2ccc(/C=C(\C#N)C(N)=S)o2)c([N+](=O)[O-])c1, the inhibition is reported as -32.7%.
In the case of ONC(=Nc1ccccc1)c1ccccc1Cl, the inhibition is reported as -2.39%.
Cn1sc(=O)c2cc(S(=O)(=O)NC3CC3)ccc21 gave an inhibition of -11.8%.
Cc1cc2c(C)nc(N/N=C/c3ccccc3)nc2o1 showed an inhibition of -42.8%.
Oc1c(C(c2ccco2)N2CCC3(CC2)OCCO3)sc2ncnn12 (stereo unspecified) was tested, and the inhibition was -4.87%.
With O=C(CSc1ncn[nH]1)Nc1nc(-c2cccc([N+](=O)[O-])c2)cs1 the inhibition was 36.5% (active).
With CCN(CC)c1ccc(/C=N/Nc2nc(C)cc(C)n2)c(O)c1 the inhibition was 16.4%.
In the case of O=C(COc1ccc([N+](=O)[O-])cc1Cl)Nn1cnnc1, the inhibition is reported as 36.8% (active).
Work on COc1cc(/C=N/Nc2nn3cnnc3c3ccccc23)cc(OC)c1OC yielded an inhibition of -33.8%.
CSc1n[nH]c(=S)n1N showed an inhibition of -12.7%.
O=C(O)CCn1c(O)c(C=C2N=c3ccccc3=N2)sc1=S showed an inhibition of -42.5%.
Work on Cc1ccc(-c2noc(CC(c3ccccc3)c3ccccc3)n2)cc1 yielded an inhibition of -39.5%.
Compound CCOc1ccc(-n2c(O)c(/C=N/Nc3nnc(C)c(=O)[nH]3)c3ccccc3c2=O)cc1 has an inhibition of 12.4%.
For Cc1nc2nc[nH]n2c(=O)c1C/C=C/c1ccccc1, the inhibition was 50.7% (active).
CC/C(C)=N/Nc1nc2sc3c(c2c(=O)[nH]1)CC(C)(C)OC3 was tested, and the inhibition was 9.57%.
COc1ccc(OC)c(Nc2nc(-c3ccc(O)c(O)c3)cs2)c1 was tested, and the inhibition was 42.4% (active).
For Cc1ccc(C)c(NC(=O)NNC(=O)c2ccc3ccccc3c2O)c1, the inhibition was 4.3%.
In the case of CCOc1ccc(C2C3=C(CCCC3=O)N(CC(=O)O)C3=C2C(=O)CCC3)cc1, the inhibition is reported as -43.7%.
COc1ccc(OCc2nnc3n2N=C(c2ccccc2)C(CC(=O)O)S3)cc1 (stereo unspecified) was tested, and the inhibition was 40.8% (active).
For O=C(NNC(=O)c1ccco1)Nc1ccccc1, the inhibition was 17.1%.
In the case of CCn1ccnc1CNC(=O)CC1C(=O)NCCN1Cc1ccc(F)cc1Cl (stereo unspecified), the inhibition is reported as -24.5%.
CC(C)(C)c1nnc(N/N=C/c2ccc(O)cc2)n(N)c1=O was tested, and the inhibition was -22.7%.
Compound CCN(CC)c1ccc2oc(=O)c(C)nc2c1 has an inhibition of 27.1%.
In the case of CCOc1cccc(/C=N/NC(=S)NCCN2CCOCC2)c1O, the inhibition is reported as 16.9%.
In the case of COc1cc(Br)cc(/C=N/c2ncn[nH]2)c1O, the inhibition is reported as 62.9% (active).
For S=c1[nH]c(-c2cccs2)cn1-c1ccccc1, the inhibition was 39.1% (active).
Cc1cc(-c2ccc(/C=N/n3cnnc3)o2)c([N+](=O)[O-])cc1C showed an inhibition of 0.8%.
With O=C(O)c1cccc(NC(=S)N/N=C/c2c[nH]c3ccccc23)c1 the inhibition was 3.61%.
c1ccc2sc(NN=C3CCCC3)nc2c1 showed an inhibition of -44.4%.
